Test [1] has as its target T1, PKN3 (Homo sapiens, UniProt Q6P5Z2). As to the kind of experiment: split-luciferase binding assay.
Test [2] deals with kinases in lysates of SUM159 cells. As to the kind of experiment: MIB-MS kinome profiling. Format: binding. The settings on record: 1 μM; for kinases on which activity was detected: threshold 5-fold change.
The next test has as its target NLK. The settings on record: read-out: Kd NLK; DiscoverX KinomeSCAN, prior annotation of PKIS2; cited from earlier work.
For a further test, the target named is ACVR1. The settings on record: read-out: ACVR1 Kd; DiscoverX profiling; cited from earlier work.
The test system of another test is human kinome. The settings on record: at 1 μM, across the human kinome; cited from earlier work.
For test [3], the target named is T1, PKN3. As to the kind of experiment: PKN3 NanoBRET in-cell target engagement. Format: cell-based. A digest of the protocol: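 Full-length PKN3 with N-terminal NanoLuc (Gly-Ser-Ser-Gly linker) transiently expressed in HEK-293 cells for 20-30 hr at 37°C/5% CO2. Cells in Opti-MEM at 2 x 10^4/well are equilibrated 2 h with tracer K-5 (1000 nM final) and test compound. NanoBRET substrate and extracellular NanoLuc inhibitor are added, and donor/acceptor luminescence is read. IC50 comes from a variable-slope fit, normalised to controls when needed.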
A general note: In BRET a luciferase serves as donor, and the signal depends on an acceptor being close.

In test [4] the test system is GAK. The settings on record: read-out: GAK activity in cells IC50; GAK NanoBRET; cited from earlier work.
For test [5], the system named is GAK. As to the kind of experiment: GAK NanoBRET. Format: cell-based. The settings on record: NanoBRET GAK vs PKN3.
The subject of test [6] is GAK. As to the kind of experiment: GAK FRET binding. The settings on record: compared to 14.
Setting [7] is: PKN3 IC50, SLCA assay (n=2), 8-point dose response.

T1 sequence (Q6P5Z2 whole entry): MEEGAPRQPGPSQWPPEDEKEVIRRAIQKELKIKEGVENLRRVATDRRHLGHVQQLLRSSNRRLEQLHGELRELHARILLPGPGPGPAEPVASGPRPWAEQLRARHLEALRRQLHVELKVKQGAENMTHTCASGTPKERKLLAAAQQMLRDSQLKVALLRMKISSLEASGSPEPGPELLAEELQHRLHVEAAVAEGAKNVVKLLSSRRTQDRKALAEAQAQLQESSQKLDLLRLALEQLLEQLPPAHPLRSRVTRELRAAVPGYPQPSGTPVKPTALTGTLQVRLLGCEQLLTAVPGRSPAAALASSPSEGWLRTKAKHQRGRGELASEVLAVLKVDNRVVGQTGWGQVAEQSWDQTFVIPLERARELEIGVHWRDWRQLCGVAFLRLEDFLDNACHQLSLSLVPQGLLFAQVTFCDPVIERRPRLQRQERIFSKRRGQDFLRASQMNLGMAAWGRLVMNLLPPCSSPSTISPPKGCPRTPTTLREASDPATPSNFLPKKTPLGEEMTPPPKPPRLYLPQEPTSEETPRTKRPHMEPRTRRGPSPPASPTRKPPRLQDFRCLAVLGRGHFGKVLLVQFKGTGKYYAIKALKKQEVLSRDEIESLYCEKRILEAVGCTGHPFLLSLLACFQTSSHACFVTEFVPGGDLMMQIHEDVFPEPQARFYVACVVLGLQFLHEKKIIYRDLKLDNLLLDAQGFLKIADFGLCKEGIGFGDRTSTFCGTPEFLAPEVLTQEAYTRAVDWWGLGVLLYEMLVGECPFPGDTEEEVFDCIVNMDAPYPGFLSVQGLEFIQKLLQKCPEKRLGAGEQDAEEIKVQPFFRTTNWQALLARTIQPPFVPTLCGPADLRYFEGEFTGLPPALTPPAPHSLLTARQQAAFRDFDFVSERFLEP

By IC50 is commonly meant the concentration at which inhibition is half-maximal. `COc1cc2nccc(Oc3ccc(NC(=O)C4(C(=O)Nc5ccc(F)cc5)CC4)cc3)c2cc1OC` [Cabozantinib]: the IC50 on PKN3 [1] (setting [7]) worked out at 42 µM.

Usually Kd stands for the equilibrium constant for the complex coming apart. Regarding `COc1cc(Nc2ccnc3ccc(C(F)(F)F)cc23)cc(OC)c1OC` [Compound 2], in [2], the kinome profile entry is “narrow spectrum”; the “kinases on which activity was detected” value was “GAK and RIPK2”. Besides, the Kd on NLK is under 1000 nM. Also, at ACVR1, the Kd was 220 nM.

Regarding `COc1cc(Nc2ccnc3cc(-c4ccncc4)ccc23)cc(OC)c1OC` [Compound 3], the “number of kinases inhibited >90%” value in the test on human kinome was over 18 kinases. On PKN3 [1] (PKN3 IC50, SLCA assay), this compound gave an IC50 of 0.009 µM.

In turn, `COc1cc(Nc2ccnc3cc(I)ccc23)cc(OC)c1OC` [Compound 16, 7-iodo-N-(3,4,5-trimethoxyphenyl)quinolin-4-amine] came in with an IC50 on PKN3 [3] of 1300 nM. Moreover, the “drop off in activity from cell free SLCA assay to NanoBRET” value on PKN3 [3] (PKN3) is recorded as about 100 fold. Also, in test [2], the kinome profile entry was “narrow spectrum”; the “kinases on which activity was detected” value was “PKN3, NLK, GAK, AVCR1 and RIPK2”. Besides, the IC50 in the test on GAK [4] was 74 nM. Besides, the “more potent on GAK than PKN3 in cells” value in the test with GAK [5] is given as 17 fold. Also, the “decrease in GAK activity” value in the test with GAK [6] is 3 fold.

`CS(=O)(=O)CCNCc1ccc(-c2ccc3ncnc(Nc4ccc(OCc5cccc(F)c5)c(Cl)c4)c3c2)o1` [Lapatinib]: the IC50 on PKN3 [1] (setting [7]) came to 5.9 µM. In addition, the “PKN3 binding, in words” value on PKN3 [1] (SLCA assay) is “moderate activity”.

On PKN3 [1] (setting [7]), `CNC(=O)CN1CCC(Oc2cc3c(Nc4cccc(Cl)c4F)ncnc3cc2OC)CC1` [Sapitinib] gave an IC50 of 44 µM.

The compound `COc1cc2c(Nc3ccc(Cl)c(Cl)c3F)ncnc2cc1OC[C@@H]1C[C@@H]2CN(C)C[C@@H]2C1` [Tesevatinib] gave an IC50 on PKN3 [1] (setting [7]) of 0.24 µM.

In turn, `COc1cc2c(Nc3ccc(Br)cc3F)ncnc2cc1OCC1CCN(C)CC1` [Vandetanib] gave an IC50 on PKN3 [1] (setting [7]) of 0.54 µM.

The record behind these values is PMC9233141 (ChemMedChem, 2022).
